Assay outcomes (PubChem BioAssay)
E coli WT exp – growth inhibitors of E. coli BW25113 wild type; AID 710; OD600 absorbance; growth inhibition, % at 100 µM; 98,000 compounds, 0.15% hits;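 active = growth inhibition above about 50% at one test dose, limit read from the data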;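 note: growth measured after 20 h incubation at 37 °C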
HER2 expr 66K – inhibitors of human Her2 kinase expression; SKBR-3 HER2 protein level, AlphaScreen, 18-24 h; hits give low values; P04626; HER2 level % of control, % at 10 µM; 65,000 compounds, 0.69% hits;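 active = HER2 level under 5% of the carrier-only control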;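 note: 100% = DMSO carrier and 0% = 500 nM PU-H71 HSP90 inhibitor; lower value means stronger loss of Her2 protein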
PostGolgi yeast – growth inhibition of a yeast mutant, post-Golgi transport screen; AID 739; 98,000 compounds, 0.9% hits; post-Golgi transport phenotypic cell assay; inhibition, % at 10 µM;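 note: yeast cells grown in 1536-well plates; yeast grown about 18 h at 30C before absorbance read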
PostGolgi ctrl – yeast control strain growth, post-Golgi counter-screen | 98,000 compounds, 5% hits | inhibition, % at 10 µM | efflux-deficient yeast background strain, growth absorbance A615, 16 h | AID 738
tolC growth inh – blocks growth of E. coli BW25113 tolC mutant; 65,000 compounds, 2.2% hits; AID 573; growth inhibition, % at 10 µM (by protocol); OD615;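 active = growth inhibition at or above a cutoff equal to the mean over every tested compound plus 3 SD, cut at about 60% in these data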;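 note: growth measured after 20 h incubation at 37 °C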
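System: E. coli ΔtolC::kan strain BW25113; Buffer or medium: LB broth supplemented with 50 µg/mL kanamycin; Compound: 10 µM final, single dose; Incubation: bacterial growth with compound for 20 h at 37 °C; Signal: A615 absorbance measurement; Evaluation: growth inhibition in percent.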
* marks the source's active call; other numbers are inactive results; · = no result shown. Sampled rows, rich in hits. Any-hit rate of the full collection: about 6.6%. Cut-off read from the data, not from the text of the source, unless noted: active = inhibition above about 30%; inactive = the rest.

SMILES	E coli WT exp	HER2 expr 66K	PostGolgi yeast	PostGolgi ctrl	tolC growth inh
S=C(Nc1ccccc1)Nc1ccc(OCc2ccc(Cl)cc2Cl)cc1	-6	·	-1	-10	·
COc1ccc(C)cc1S(=O)(=O)Nc1cccc(Cl)c1	-6	78	-4	43*	5
Cc1nc(NCCc2ccccc2)c2oc3ccccc3c2n1	-5	·	18	51*	·
CC(C)C[C@H](NC(=O)OC(C)(C)C)c1nnc(SCc2cccc(F)c2)o1	-4	130	-12	3	73*
O=C1c2ccccc2C(O)(Cc2ccccc2)N1C1CCCCC1 (configuration not stated)	-4	96	5	19	100*
Cc1ccc(-c2ccc(=O)[nH]n2)cc1	-1	97	8	5	-11
CCn1c(SCC(=O)N2CCN(c3ccc(F)cc3)CC2)nc2ccccc2c1=O	-4	95	2	37*	12
COc1ccc(N2CCN(c3nc4c(c(=O)[nH]c(=O)n4C)n3CCCc3ccccc3)CC2)cc1	·	108	·	·	2
COc1cc(NC(=O)c2ccc(Cl)cc2)c(OC)cc1Cl	-2	·	24	0	·
O=[N+]([O-])/C=C/c1c(OCc2ccccc2)ccc2ccccc12	-6	·	105*	99*	·
CC(C)(C)NC(=O)C(c1ccccn1)N(C(=O)c1ccc2c(c1)OCCO2)C1CCCC1 (configuration not stated)	3	79	3	31*	-8
COc1ccc(OCCCSc2ncccn2)cc1	12	92	-3	8	-2
Cc1cccc(NC(=S)NN(Cc2ccccc2)c2ccccc2)c1C	2	·	-2	14	·
[N-]=[N+]=CC(=O)CC(c1ccccc1)N1C(=O)c2ccccc2C1=O (configuration not stated)	0	-28*	-3	2	-14
CCOC1(OCC)N=C(N)C2(C#N)C(c3ccc(NC(C)=O)cc3)C12C#N (configuration not stated)	-8	79	6	17	-11
COc1ccccc1OCCCc1c(C)n[nH]c1C	9	93	109*	100*	5
CC(C)Cc1nc(N2CCOCC2)c(C#N)c2c1COC(C)(C)C2	2	115	-1	19	16
COc1ccc(N2CCN(C(=O)CSc3nnc(CNc4ccccc4)o3)CC2)cc1	-11	96	3	-1	-1
O=C(NCCCN1CCOCC1)c1cc2cc(Cl)cc(Cl)c2oc1=O	·	98	·	·	-3
O=C(OC(C(=O)NCC1CCCO1)c1ccc(F)cc1)c1cccs1 (configuration not stated)	-2	·	-7	-6	·
O=S(=O)(Cc1ccccc1)N1CCCC(c2nc(-c3ccc(F)cc3)no2)C1 (configuration not stated)	-4	86	2	33*	-16
Oc1ccc2c(c1)oc1cc(O)ccc12	35	59	1	1	100*
COc1ccc(Nc2nc(NC(C)(C)C)nc(N3CCCC3)n2)c(OC)c1	-17	·	5	63*	·
O=C(Cn1cnc2c(cnn2-c2ccc(Cl)cc2)c1=O)NCC1CCCO1 (configuration not stated)	-5	123	-15	1	-17
CCOC(=O)C1=C(C)n2c(s/c(=C/c3cccc([N+](=O)[O-])c3)c2=O)=NC1c1ccc(O)c(OC)c1 (configuration not stated)	-19	·	61*	39*	·
SMILES	E coli WT exp	HER2 expr 66K	PostGolgi yeast	PostGolgi ctrl	tolC growth inh
Cc1cc(C)cc(Nc2ncc3c(n2)CCCC3=O)c1	3	216	9	33*	-5
COc1cccc(N2CCN(Cc3ccsc3)CC2)c1	15	·	3	-5	·
CS(=O)(=O)N(CC(=O)NC1CCCC1)c1ccc2c(c1)OCCO2	-2	77	-2	4	-24
O=C(COC(=O)c1cccs1)NC1CCCCC1	5	85	-5	7	-5
CCn1c(SCC(=O)N2CCN(c3ccc(Cl)cc3)CC2)nc2ccccc2c1=O	-6	133	-10	55*	-13
O=C(/C=C/c1ccccc1Cl)Nc1ccncc1	10	·	-3	16	·
CSCC[C@H](NC(=O)OC(C)(C)C)c1nnc(SCc2cccc(F)c2)o1	-6	88	14	6	29
Cc1nc2c(C(=O)NCc3ccc(F)cc3)c[nH]n2c(=O)c1Cl	-6	129	-2	-4	19
CN(C)c1nc(SCc2ccc(Cl)cc2)nc2c1CCCC2	0	·	12	37*	·
CCCCc1ccc(Nc2nc(CCC)cc(=O)[nH]2)cc1	2	74	6	52*	100*
CCCCC(O)(CCN1CCOCC1)c1ccc(Cl)cc1 (configuration not stated)	10	·	9	-3	·
Cc1ccc(CNC(=O)C2CCN(S(=O)(=O)c3c(C)noc3/C=C/c3ccco3)CC2)cc1	-9	·	-9	33*	·
CC1(c2ccccc2)NC(=O)N(CC(=O)NC(=O)NCc2ccco2)C1=O (configuration not stated)	-3	·	0	3	·
Cc1sc(NC(=O)c2ccco2)c(C(c2ccncc2)N2CCOCC2)c1C (configuration not stated)	0	86	-4	33*	10
Cc1oc(-c2ccccc2F)nc1CS(=O)(=O)CC(=O)N1CCN(c2ccccc2)CC1	-3	·	-5	37*	·
CC1CCN(S(=O)(=O)c2ccc(NC(=O)CCN3C(=O)c4ccccc4C3=O)cc2)CC1	0	·	83*	6	·
CC(=O)c1c(O)cc(=O)n(-c2ccccc2)c1-c1cccc2ccccc12	5	·	4	9	·
CC(=O)c1cccc(NS(=O)(=O)N2CCCCC2)c1	1	·	-8	5	-7
O=C(CSc1ccc(Cl)cc1)N1CCN(c2c(Cl)cccc2[N+](=O)[O-])CC1	-14	·	41*	29	·
CC(C)N1C(=O)/C(=C/c2nc3ccccc3c(=O)n2-c2ccccc2)c2ccccc21	-7	·	-3	31*	·
O=c1c2ccccc2c(/C=N/c2ncn[nH]2)c(O)n1Cc1ccccc1	-4	76	3	30*	34
C=CCNc1nc(-c2cccc(OC)c2O)nc2ccccc12	-4	59	-3	17	15
CN1C(=O)C2(N=c3ccccc3=N2)c2ccccc21	-2	50	5	27	6
CCOc1ccc(NC(=O)c2cccc3c2C(=O)N(CCOC)C3)cc1	-10	·	3	31*	·
CC(C)(C)c1ccc(S(=O)(=O)Nc2cccnc2)cc1	-6	·	-3	30*	·
SMILES	E coli WT exp	HER2 expr 66K	PostGolgi yeast	PostGolgi ctrl	tolC growth inh
COC(=O)CC/C(C)=N\Nc1ccc([N+](=O)[O-])cc1[N+](=O)[O-]	-13	·	-3	14	·
C#CCOC(=O)c1ccccc1C(=O)OCC#C	12	-22*	8	-4	-3
CN1CCN(c2ccccc2NC(=O)c2cc3ccccc3o2)CC1	3	·	8	6	·
COc1ccc(NC(=O)CN(C)S(=O)(=O)c2ccc3c(c2)OCCO3)c2ncccc12	-7	91	4	20	27
Nc1cc(-c2cccc(F)c2)nn1S(=O)(=O)c1cccc2nsnc12	5	86	16	0	24
COc1ccc(-c2nc(-c3ccccc3)c(-c3cccs3)[nH]2)cc1OC	-9	·	4	34*	·
